Source: ChEMBL document CHEMBL1139384, “First Cdc7 kinase inhibitors: pyrrolopyridinones as potent and orally active antitumor agents. 2. Lead discovery” (J Med Chem, 2009)
The source made the active and inactive calls. The calls are words filed in the database; no cut-off is given here.

Tests used:
Insulin receptor = Insulin receptor (Homo sapiens, UniProt P06213); experiment: Inhibition of IR
[1] = biological target: Serine/threonine-protein kinase NIM1 (Homo sapiens, UniProt Q8IY84); experiment: Inhibition of NIM1
[2] = biological target: Proto-oncogene tyrosine-protein kinase receptor Ret (Homo sapiens, UniProt P07949); experiment: Inhibition of RET
[3] = biological target: STE20-like serine/threonine-protein kinase (Homo sapiens, UniProt Q9H2G2); experiment: Inhibition of STLK2
[4] = biological target: Serine/threonine-protein kinase 26 (Homo sapiens, UniProt Q9P289); experiment: Inhibition of MST4
[5] = biological target: Vascular endothelial growth factor receptor 3 (Homo sapiens, UniProt P35916); experiment: Inhibition of VEGFR3
Hepatocyte = experiment: Metabolic stability in rat hepatocytes assessed as intrinsic clearance at 1 uM; type: cell-based; details: Liver
[6] = Clearance in nu/nu mouse at 10 mg/kg, iv administered as single dose; type: ADME, organism-based; design: dose 10 mg/kg, route intravenous; details: in vivo
Outline: (§1)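 Single iv or oral dose in 5% dextrose to overnight-fasted animals. Nu/Nu mice: males, 3 per route, saphenous bleeds to 24 h. Han-Wistar rats: males, 3 per route, jugular bleeds to 24 h. Beagle dogs: 2 per sex, iv and po crossover 2 weeks apart, jugular bleeds to 48 h. Plasma by LC/MS/MS; noncompartmental parameters, AUC by linear trapezoid with extrapolation.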

[7] = Half life in nu/nu mouse at 10 mg/kg, iv administered as single dose; type: ADME, organism-based; design: dose 10 mg/kg, route intravenous; details: in vivo; outline: as §1
[8] = Tmax in nu/nu mouse at 10 mg/kg, po administered as single dose; type: ADME, organism-based; design: dose 10 mg/kg, route oral; details: in vivo
Outline: (§2)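 Overnight-fasted male Nu/Nu mice got a single 10 mg/kg dose in 5% dextrose, iv or po, three mice per route. Saphenous blood was drawn at 0.083 (iv) or 0.25 (po), 0.5, 1, 6 and 24 h. Plasma was assayed by LC/MS/MS and analysed noncompartmentally. Tmax is the observed peak time, Vss = CL·MRT, and F is the ratio of dose-normalized AUC∞ po/iv.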

[9] = Oral bioavailability in nu/nu mouse at 10 mg/kg administered as single dose; type: ADME, organism-based; details: in vivo; outline: as §2
[10] = biological target: Cell division cycle 7-related protein kinase (Homo sapiens, UniProt O00311); experiment: Inhibition of human Cdc7 assessed as inhibition of rate of phosphorylation of Mcm2 protein
A2780 [11] = experiment: Antiproliferative activity against human A2780 cells after 72 hrs by luciferase based assay; type: functional, cell-based; details: Homo sapiens, A2780, 72 h
[12] = Volume of distribution at steady state in Wistar rat at 10 mg/kg, iv administered as single dose; type: ADME, organism-based; design: dose 10 mg/kg, route intravenous; details: in vivo, read-out: Vdss
Outline: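 Overnight-fasted male Han-Wistar rats got a single 10 mg/kg iv dose in 5% dextrose, three per leg. Jugular blood was drawn from 0.083 to 24 h. Urine was collected over 0–6 and 6–24 h. Plasma and urine were assayed by LC/MS/MS and analysed noncompartmentally. Vss = CL·MRT.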

[13] = Half life in Wistar rat at 10 mg/kg, iv administered as single dose; type: ADME, organism-based; design: dose 10 mg/kg, route intravenous; details: in vivo; outline: as §1
[14] = AUC (0 to infinity) in Beagle dog at 5 mg/kg, iv administered as single dose; type: ADME, organism-based, Canis lupus familiaris; design: time infinity, dose 5 mg/kg, route intravenous; details: plasma; outline: as §1
[15] = Cmax in Beagle dog at 10 mg/kg, po administered as single dose; type: ADME, organism-based, Canis lupus familiaris; design: dose 10 mg/kg, route oral; details: in vivo; outline: as §1
[16] = AUC (0 to infinity) in Beagle dog at 10 mg/kg, po administered as single dose; type: ADME, organism-based, Canis lupus familiaris; design: time infinity, dose 10 mg/kg, route oral; details: plasma; outline: as §1
[17] = Half life in Beagle dog at 10 mg/kg, po administered as single dose; type: ADME, organism-based, Canis lupus familiaris; design: dose 10 mg/kg, route oral; details: in vivo; outline: as §1
[18] = Antiproliferative activity against human NCI-H929 cells after 72 hrs by luciferase based assay; type: functional, cell-based; details: NCI-H929, 72 h
Outline: (§3)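 Cells seeded at 2500–5000/well in complete medium (RPMI1640, McCoy's or DMEM with 10% FCS, by line); compound added after 24 h, 72 h at 37 °C, 5% CO2.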

OPM-2 = experiment: Antiproliferative activity against human OPM2 cells after 72 hrs by luciferase based assay; type: functional, cell-based; details: OPM-2, 72 h; outline: as §3
NHDF = experiment: Antiproliferative activity against human NHDF cells after 72 hrs by luciferase based assay; type: cell-based
[19] = Antiproliferative activity against mouse NIH/3T3 cells after 72 hrs by luciferase based assay; type: cell-based; details: NIH3T3, 72 h; outline: as §3
HeLa [20] = experiment: Inhibition of DNA synthesis in human HeLa cells at 3 uM assessed as bromodeoxyuridine incorporation after 9 hrs; type: functional; design: scale not given: the % may be the effect or the level left
Outline: (§4)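 Logarithmically growing HeLa cells exposed to 3 µM for set times, labelled with 50 µM BrdU, fixed in 70% ethanol. DNA content by propidium iodide with RNase A, 30 min at 37 °C; BrdU by FITC anti-BrdU after 2N HCl denaturation; percent positive cells by FACS.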

HeLa [21] = experiment: Cell cycle arrest in human HeLa cells assessed as accumulation at S phase at 3 uM by fluorescence activated cell sorting; type: functional, cell-based; outline: as §4
A2780 [22] = experiment: Induction of apoptosis in human A2780 cells assessed as caspase 3 activation at 3 uM up to 24 hrs; type: functional, cell-based
Outline: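 A2780 cells held at 3 µM for up to 24 h; extracts in Tris-HCl pH 6.8 with 1% SDS and DTT, 15 µg protein per lane; cleaved caspase 3 detected by Western blot.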

Cytochrome P450 2C19 = Cytochrome P450 2C19 (Homo sapiens, UniProt P33261); experiment: Inhibition of human CYP2C19; type: ADME
Cytochrome P450 3A4 = Cytochrome P450 3A4 (Homo sapiens, UniProt P08684); experiment: Inhibition of human CYP3A4; type: ADME
Mus musculus = experiment: Inhibition of human Cdc7 in human A2780 cells xenografted in CDI nu/nu mouse assessed as inhibition of Ser40 phosphorylation of Mcm2 protein at 60 mg/kg, po first dose administered at 6 hrs and second dose 3 hrs after first dose by Western blot; type: functional, organism-based; design: dose 60 mg/kg
Outline: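 Mice bearing A2780 xenografts given two oral doses of 60 mg/kg, the second 3 h after the first, over 6 h, or vehicle. Explanted tumors blotted for Mcm2 phospho-Ser40 and phospho-Ser53, with total MCM2 and tubulin as loading controls.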

[23] = biological target: Cyclin-dependent kinase 2 (Homo sapiens, UniProt P24941); experiment: Inhibition of Cdk2A
[24] = Inhibition of CK2
[25] = biological target: Protein kinase C beta type (Homo sapiens, UniProt P05771); experiment: Inhibition of PKCbeta
[26] = biological target: Tyrosine-protein kinase ABL1 (Homo sapiens, UniProt P00519); experiment: Inhibition of ABL
[27] = biological target: RAC-alpha serine/threonine-protein kinase (Homo sapiens, UniProt P31749); experiment: Inhibition of AKT1
Aurora kinase A = Aurora kinase A (Homo sapiens, UniProt O14965); experiment: Inhibition of AUR2
[28] = biological target: Cyclin-dependent kinase 4 (Homo sapiens, UniProt P11802); experiment: Inhibition of CDK4
[29] = biological target: Serine/threonine-protein kinase Chk1 (Homo sapiens, UniProt O14757); experiment: Inhibition of CHK1
[30] = biological target: Mitogen-activated protein kinase 1 (Homo sapiens, UniProt P28482)
[31] = Tmax in Wistar rat at 20 mg/kg, po administered as single dose; details: in vivo

Chain of Mitogen-activated protein kinase 1 (P28482 whole entry): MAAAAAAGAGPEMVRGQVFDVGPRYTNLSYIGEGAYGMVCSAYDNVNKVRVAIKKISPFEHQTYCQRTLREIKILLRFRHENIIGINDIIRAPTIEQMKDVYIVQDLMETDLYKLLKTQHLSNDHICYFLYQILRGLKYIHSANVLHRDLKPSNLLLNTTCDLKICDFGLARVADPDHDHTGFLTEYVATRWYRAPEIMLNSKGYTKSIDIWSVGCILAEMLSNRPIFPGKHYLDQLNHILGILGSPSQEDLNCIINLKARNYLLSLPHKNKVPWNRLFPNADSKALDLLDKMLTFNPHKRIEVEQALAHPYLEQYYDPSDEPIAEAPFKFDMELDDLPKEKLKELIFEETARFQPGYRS
Chain of Insulin receptor (P06213 28-758 limits assumed): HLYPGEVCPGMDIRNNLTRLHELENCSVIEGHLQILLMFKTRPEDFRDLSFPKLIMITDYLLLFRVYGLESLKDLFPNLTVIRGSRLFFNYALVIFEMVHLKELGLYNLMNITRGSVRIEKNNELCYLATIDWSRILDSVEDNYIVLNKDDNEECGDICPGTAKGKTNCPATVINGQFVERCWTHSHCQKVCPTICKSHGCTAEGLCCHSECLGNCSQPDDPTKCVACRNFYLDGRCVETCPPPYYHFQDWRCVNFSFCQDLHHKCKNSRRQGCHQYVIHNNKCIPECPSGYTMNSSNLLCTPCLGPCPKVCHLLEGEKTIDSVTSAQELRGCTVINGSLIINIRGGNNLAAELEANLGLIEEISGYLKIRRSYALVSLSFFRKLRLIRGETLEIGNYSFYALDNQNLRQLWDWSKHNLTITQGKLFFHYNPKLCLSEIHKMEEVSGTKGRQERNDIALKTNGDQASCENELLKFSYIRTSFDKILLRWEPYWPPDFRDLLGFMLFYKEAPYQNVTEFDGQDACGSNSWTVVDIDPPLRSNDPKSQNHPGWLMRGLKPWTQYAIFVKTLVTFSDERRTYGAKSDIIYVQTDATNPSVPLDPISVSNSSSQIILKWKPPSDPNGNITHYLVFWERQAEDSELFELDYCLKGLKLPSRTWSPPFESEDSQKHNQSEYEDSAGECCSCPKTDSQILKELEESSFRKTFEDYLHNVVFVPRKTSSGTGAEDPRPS
Chain of Insulin receptor (P06213 763-1382 limits assumed): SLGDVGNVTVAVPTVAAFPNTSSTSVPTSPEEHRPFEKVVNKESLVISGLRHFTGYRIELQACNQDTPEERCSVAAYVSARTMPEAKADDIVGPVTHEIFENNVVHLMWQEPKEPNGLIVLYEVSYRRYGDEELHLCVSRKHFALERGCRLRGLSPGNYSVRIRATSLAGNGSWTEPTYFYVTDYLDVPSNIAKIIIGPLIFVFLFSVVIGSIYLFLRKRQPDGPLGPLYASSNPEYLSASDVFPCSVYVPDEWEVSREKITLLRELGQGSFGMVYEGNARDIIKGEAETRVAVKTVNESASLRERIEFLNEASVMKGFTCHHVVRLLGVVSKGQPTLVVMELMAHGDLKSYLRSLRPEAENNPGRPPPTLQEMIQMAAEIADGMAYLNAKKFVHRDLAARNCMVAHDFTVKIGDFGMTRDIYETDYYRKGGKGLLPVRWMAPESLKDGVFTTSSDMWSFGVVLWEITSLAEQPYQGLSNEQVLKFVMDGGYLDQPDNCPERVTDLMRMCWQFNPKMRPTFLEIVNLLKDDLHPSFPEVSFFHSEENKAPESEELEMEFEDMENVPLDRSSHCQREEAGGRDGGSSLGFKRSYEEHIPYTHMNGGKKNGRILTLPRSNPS
Chain of Cyclin-dependent kinase 4 (P11802 whole entry): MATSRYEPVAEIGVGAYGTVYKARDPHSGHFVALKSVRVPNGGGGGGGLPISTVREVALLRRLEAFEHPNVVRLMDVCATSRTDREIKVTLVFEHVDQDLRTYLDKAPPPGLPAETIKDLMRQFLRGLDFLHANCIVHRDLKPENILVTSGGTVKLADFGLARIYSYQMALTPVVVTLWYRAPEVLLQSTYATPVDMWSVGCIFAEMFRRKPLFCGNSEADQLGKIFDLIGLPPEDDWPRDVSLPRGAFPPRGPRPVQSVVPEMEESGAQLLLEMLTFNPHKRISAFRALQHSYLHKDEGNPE
Chain of Cytochrome P450 2C19 (P33261 whole entry): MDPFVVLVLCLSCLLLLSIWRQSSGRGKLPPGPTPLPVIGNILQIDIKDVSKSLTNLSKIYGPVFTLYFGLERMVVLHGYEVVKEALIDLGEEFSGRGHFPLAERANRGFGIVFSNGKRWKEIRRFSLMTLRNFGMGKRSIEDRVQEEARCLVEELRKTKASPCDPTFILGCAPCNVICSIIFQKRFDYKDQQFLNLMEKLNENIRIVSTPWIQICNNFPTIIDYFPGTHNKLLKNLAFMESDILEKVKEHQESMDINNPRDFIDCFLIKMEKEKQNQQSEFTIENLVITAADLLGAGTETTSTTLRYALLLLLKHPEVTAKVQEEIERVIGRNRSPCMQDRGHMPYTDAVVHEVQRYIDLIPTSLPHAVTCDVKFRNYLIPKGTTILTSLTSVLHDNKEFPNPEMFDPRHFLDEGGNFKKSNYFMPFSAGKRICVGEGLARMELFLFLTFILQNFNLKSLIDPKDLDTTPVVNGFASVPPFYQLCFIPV
Chain of STE20-like serine/threonine-protein kinase (Q9H2G2 whole entry): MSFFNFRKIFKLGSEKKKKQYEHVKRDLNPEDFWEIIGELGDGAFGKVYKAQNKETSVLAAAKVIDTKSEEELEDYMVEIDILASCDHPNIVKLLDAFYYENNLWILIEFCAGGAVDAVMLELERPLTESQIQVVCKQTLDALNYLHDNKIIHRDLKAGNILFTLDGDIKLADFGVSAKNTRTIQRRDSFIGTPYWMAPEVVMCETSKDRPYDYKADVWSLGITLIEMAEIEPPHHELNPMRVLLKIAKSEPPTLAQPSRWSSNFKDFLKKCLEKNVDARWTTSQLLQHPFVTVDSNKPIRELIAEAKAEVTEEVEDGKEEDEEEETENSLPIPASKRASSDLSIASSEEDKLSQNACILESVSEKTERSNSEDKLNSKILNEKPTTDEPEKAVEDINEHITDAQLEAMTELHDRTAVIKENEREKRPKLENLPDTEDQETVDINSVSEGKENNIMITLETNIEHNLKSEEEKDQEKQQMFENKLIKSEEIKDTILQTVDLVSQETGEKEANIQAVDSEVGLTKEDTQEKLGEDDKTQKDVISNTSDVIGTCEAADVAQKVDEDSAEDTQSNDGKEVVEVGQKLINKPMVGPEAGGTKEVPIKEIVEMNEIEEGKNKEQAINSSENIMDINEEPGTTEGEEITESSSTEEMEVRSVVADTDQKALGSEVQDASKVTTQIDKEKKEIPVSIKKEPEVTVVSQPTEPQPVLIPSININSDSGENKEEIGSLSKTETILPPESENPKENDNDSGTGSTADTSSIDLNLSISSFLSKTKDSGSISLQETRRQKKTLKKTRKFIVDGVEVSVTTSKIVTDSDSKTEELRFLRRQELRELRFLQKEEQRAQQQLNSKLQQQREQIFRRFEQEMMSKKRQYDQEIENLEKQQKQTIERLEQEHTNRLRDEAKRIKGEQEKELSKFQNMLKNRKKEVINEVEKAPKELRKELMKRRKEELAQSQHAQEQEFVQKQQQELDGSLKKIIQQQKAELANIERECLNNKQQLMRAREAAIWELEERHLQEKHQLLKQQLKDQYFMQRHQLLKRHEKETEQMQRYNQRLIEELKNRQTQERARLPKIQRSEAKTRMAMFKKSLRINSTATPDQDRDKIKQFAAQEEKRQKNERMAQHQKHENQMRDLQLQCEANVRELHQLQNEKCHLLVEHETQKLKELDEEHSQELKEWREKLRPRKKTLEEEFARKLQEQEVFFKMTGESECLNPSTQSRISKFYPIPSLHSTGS
Chain of Proto-oncogene tyrosine-protein kinase receptor Ret (P07949 whole entry): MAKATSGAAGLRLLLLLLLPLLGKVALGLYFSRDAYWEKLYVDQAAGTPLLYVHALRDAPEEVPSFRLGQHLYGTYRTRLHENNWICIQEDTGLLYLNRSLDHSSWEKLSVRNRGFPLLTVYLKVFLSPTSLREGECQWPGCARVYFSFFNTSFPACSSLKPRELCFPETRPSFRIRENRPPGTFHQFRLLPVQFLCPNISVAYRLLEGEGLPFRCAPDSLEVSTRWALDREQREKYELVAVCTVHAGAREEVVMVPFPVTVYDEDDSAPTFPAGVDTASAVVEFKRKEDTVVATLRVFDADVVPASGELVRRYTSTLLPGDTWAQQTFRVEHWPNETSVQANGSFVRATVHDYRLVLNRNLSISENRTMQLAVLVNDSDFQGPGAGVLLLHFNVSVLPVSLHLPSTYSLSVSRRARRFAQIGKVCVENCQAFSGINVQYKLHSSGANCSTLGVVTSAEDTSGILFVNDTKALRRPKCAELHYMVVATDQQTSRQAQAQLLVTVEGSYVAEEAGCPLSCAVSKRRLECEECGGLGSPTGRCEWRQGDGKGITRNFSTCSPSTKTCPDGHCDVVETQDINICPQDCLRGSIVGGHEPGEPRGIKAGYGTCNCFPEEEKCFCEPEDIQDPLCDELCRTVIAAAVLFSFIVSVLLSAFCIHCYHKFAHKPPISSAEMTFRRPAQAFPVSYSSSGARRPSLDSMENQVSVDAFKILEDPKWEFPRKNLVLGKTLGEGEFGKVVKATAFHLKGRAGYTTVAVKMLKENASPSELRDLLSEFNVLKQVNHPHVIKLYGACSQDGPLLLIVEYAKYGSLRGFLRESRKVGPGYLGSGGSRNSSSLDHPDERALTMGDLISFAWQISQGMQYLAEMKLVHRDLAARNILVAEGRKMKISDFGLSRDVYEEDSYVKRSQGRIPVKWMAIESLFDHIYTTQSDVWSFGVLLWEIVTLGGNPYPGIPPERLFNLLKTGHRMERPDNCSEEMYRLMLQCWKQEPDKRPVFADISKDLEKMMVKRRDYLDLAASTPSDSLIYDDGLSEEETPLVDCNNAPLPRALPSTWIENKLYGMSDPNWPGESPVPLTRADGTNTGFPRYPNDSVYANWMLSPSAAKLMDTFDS

For `Nc1nccc(-c2cc3c([nH]2)[C@@H](CCF)CNC3=O)n1`, which IC50 (Insulin receptor) is on record?
The IC50 was > 4 µM.

And the IC50 [1]?
The IC50 was > 4 µM.

And the IC50 [2]?
The IC50 was > 4 µM.

And the IC50 [3]?
Its IC50 is > 4 µM.

And the IC50 [4]?
Its IC50 is > 4 µM.

What about the IC50 [5] of the same compound?
The IC50 was > 4 µM.

And the CL (mL.min-1.kg-1) (Hepatocyte)?
Its CL (mL.min-1.kg-1) is 5.

And the clearance [6]?
Its clearance is 61.7 mL/min/kg.

What about the half-life [7] of the same compound?
Its half-life is 60 min.

What about the Tmax [8] of the same compound?
Its Tmax is 30 min.

What about the bioavailability [9] of the same compound?
Its bioavailability is 53%.

What about the IC50 [10] of the same compound?
Its IC50 is 2 nM.

And the IC50 (A2780 [11])?
Its IC50 is 500 nM.

And the Vd [12]?
The Vd was 2.1 L/kg.

And the half-life [13]?
Its half-life is 78 min.

What about the AUC(0-inf) [14] of the same compound?
The AUC(0-inf) was 6.3 µM·h.

And the Cmax [15]?
The Cmax was 5.5 µM.

What about the AUC(0-inf) [16] of the same compound?
Its AUC(0-inf) is 6.4 µM·h.

And the half-life [17]?
The half-life was 72 min.

What about the IC50 [18] of the same compound?
Its IC50 is 1200 nM.

What about the IC50 (OPM-2) of the same compound?
Its IC50 is 3.7 µM.

And the IC50 (NHDF)?
Its IC50 is 1600 nM.

What about the IC50 [19] of the same compound?
The IC50 was 2500 nM.

And the Activity (HeLa [20])?
The Activity was 6%.

What about the Activity (HeLa [21]) of the same compound?
The Activity was “Active”.

And the Activity (A2780 [22])?
Its Activity is “Active”.

What about the Activity (Cytochrome P450 2C19) of the same compound?
The Activity was “Not Active”.

And the Activity (Cytochrome P450 3A4)?
The Activity was “Not Active”.

What about the Activity (Mus musculus) of the same compound?
The Activity was “Active”.

And the IC50 [23]?
The IC50 was 138 nM.

And the IC50 [24]?
The IC50 was 359 nM.

What about the IC50 [25] of the same compound?
The IC50 was 1150 nM.

And the IC50 [26]?
The IC50 was > 4 µM.

And the IC50 [27]?
Its IC50 is > 4 µM.

And the IC50 (Aurora kinase A)?
Its IC50 is > 4 µM.

And the IC50 [28]?
Its IC50 is > 4 µM.

And the IC50 [29]?
The IC50 was > 4 µM.

And the IC50 [30]?
Its IC50 is 846 nM.

And the Tmax [31]?
The Tmax was 18 min.
